Experimental data: PMC4454367 (Environmental science & technology, 2015)
Where “and” joins values, the source holds several entries; their conditions need not be identical. Equal entries are not always repeated.

Key:
A. mexicanum AHR [1] = biological target: T1, A. mexicanum AHR (Ambystoma mexicanum, UniProt A0A0F6TLE0); assay: Transactivation; format: cell-based
T1 sequence (A0A0F6TLE0 1-853): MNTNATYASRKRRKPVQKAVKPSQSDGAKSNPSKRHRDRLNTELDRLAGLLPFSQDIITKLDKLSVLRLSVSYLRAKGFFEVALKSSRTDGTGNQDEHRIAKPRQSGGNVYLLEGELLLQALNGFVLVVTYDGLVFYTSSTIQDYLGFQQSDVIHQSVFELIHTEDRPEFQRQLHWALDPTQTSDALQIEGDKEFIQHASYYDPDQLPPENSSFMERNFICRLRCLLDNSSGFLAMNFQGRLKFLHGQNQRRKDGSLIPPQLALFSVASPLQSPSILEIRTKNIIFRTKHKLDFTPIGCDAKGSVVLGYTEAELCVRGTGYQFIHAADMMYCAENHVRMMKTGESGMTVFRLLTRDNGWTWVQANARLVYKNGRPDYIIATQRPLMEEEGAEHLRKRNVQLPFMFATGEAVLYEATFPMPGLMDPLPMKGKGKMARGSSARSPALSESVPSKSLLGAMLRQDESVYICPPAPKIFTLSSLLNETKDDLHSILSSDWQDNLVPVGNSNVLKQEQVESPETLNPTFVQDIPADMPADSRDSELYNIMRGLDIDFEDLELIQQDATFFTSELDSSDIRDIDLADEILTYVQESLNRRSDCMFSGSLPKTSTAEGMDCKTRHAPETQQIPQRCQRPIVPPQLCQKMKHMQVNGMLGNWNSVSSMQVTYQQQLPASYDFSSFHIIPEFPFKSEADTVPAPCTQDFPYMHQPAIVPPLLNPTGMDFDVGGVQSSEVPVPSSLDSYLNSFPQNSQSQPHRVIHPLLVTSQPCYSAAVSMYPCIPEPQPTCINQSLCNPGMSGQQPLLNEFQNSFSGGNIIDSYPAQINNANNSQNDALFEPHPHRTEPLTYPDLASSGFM

X. laevis AHR1β [2] = biological target: T2, X. laevis AHR1β (Xenopus laevis, UniProt Q4QY30); assay: Transactivation; format: cell-based
T2 sequence (Q4QY30 1-834): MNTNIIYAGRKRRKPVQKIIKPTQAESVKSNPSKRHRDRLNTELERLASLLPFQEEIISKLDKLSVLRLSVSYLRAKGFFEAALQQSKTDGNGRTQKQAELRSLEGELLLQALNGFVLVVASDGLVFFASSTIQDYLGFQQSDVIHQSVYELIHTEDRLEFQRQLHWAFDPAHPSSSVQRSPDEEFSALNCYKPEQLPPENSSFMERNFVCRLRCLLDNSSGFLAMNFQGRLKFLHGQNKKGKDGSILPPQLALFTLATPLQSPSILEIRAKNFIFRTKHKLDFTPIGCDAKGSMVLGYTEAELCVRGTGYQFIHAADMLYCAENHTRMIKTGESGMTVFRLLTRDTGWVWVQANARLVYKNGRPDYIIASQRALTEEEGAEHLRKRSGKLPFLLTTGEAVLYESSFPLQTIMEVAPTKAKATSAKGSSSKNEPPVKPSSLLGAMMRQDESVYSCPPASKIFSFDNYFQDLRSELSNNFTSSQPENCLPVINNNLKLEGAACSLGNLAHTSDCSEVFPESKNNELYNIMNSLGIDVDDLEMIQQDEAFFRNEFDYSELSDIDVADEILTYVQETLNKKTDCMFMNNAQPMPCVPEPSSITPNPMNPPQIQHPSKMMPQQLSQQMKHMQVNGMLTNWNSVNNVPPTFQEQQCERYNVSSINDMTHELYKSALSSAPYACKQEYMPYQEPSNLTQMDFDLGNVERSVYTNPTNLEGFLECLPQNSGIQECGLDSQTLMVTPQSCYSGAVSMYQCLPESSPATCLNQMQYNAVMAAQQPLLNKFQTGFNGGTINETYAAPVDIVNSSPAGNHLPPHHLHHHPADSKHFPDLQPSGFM

chicken AHR = conditions: TCDD binding; cited from earlier work
tern AHR = tern AHR (V325, A381) vs chicken AHR (I325, S381); cited from earlier work
X. laevis AHR1β [3] = biological target: T2, X. laevis AHR1β; assay: Velocity sedimentation analysis of [3H]TCDD binding, X. laevis AHR1β; conditions: 2 nM [3H]TCDD, 18 h at 4°, sucrose gradients, in vitro synthesized AHR
How it was run: (§1)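 AHR made in vitro from pCMVTNT in a rabbit reticulocyte coupled transcription/translation system, diluted 1:1 in MEDMDG buffer (pH 7.5, molybdate, glycerol, DTT), incubated 18 h at 4° with 2 nM [1,6-3H]TCDD. Run on 10–30% sucrose gradients at 65,000 rpm for 90 min with [14C]catalase marker. Fractions scintillation-counted; specific binding is peak fractions minus empty-vector lysate. Three replicates, mean ± standard error.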

AHR2 from zebrafish = conditions: TCDD binding; cited from earlier work
[4] = test system: larvae of the tiger salamander; conditions: cited from earlier work
X. laevis AHR1β [5] = biological target: T2, X. laevis AHR1β; conditions: cited from earlier work
X. laevis AHR1α = conditions: read-out: apparent Kd; TCDD binding; cited from earlier work
zebrafish = conditions: cited from earlier work
mouse AHR = conditions: TCDD binding; cited from earlier work
A. mexicanum AHR [6] = biological target: T1, A. mexicanum AHR; assay: Velocity sedimentation analysis of [3H]TCDD binding, A. mexicanum AHR; conditions: 2 nM [3H]TCDD, 18 h at 4°, sucrose gradients, in vitro synthesized AHR
How it was run: as §1

Structure (SMILES)	EC50 (A. mexicanum AHR [1]) [pM]	EC50 of axolotl AHR relative to that of the chimeric AHR (A. mexicanum AHR [1]; FICZ 3 h exposure, fold greater than chimeric AHR)	EC50 (X. laevis AHR1β [2]) [pM]	Kd (chicken AHR) [pM]	TCDD affinity of tern AHR, fold lower than the chicken AHR (tern AHR) [fold]	Specific [3H]TCDD binding peak relative to mouse AHR or chimeric AHR (X. laevis AHR1β [3])	Kd (AHR2 from zebrafish) [pM]	nominal TCDD concentrations defined as sub-lethal [4]	Kd (saturability of TCDD binding) (X. laevis AHR1β [5])	EC50 of A. mexicanum AHR relative to that of the mouse:frog chimera (A. mexicanum AHR [1]; TCDD 24 h, fold greater than chimeric AHR) [fold]	Kd (X. laevis AHR1α) [pM]	LC100 (zebrafish)	Kd (mouse AHR) [pM]	Specific [3H]TCDD binding peak relative to mouse AHR or chimeric AHR (A. mexicanum AHR [6])
O=Cc1c2[nH]c3ccccc3c2cc2[nH]c3ccccc3c12 [FICZ, 6-formylindolo[3,2-b]carbazole]	450	about 45 fold	140											
Clc1cc2c(cc1Cl)Oc1cc(Cl)c(Cl)cc1O2 [TCDD, 2,3,7,8-tetrachlorodibenzo-p-dioxin]				800	7	approximately one-tenth	1100	up to 3.0 μg/L and ≤ 9.3 nM	unsaturable	~300	47200	no more than 1.55 nM	2400	one-tenth
